For assay [1], the system named is Mus musculus. The assay is described as follows: Antitumor activity against ip implanted P388 leukemia in mouse after ip administration of 80 mg/kg for 5 days expressed as increase in mean life span. Particulars: 120 h, route intraperitoneal. The class given is functional. A digest of the protocol:
(§1)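 Saline-dissolved drug was given ip daily for 5 consecutive days, beginning 24 h post-transplant. ILS % was calculated from treated vs control mean survival time over an 80-day observation period.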

The test system of assay [2] is Mus musculus. Kind of assay: Inhibition of sc implanted syngeneic colon 38 carcinoma by ip administration at 40 mg/kg on 1, 3, 5, 7, 9 days measured as inhibition ratio. The class given is functional. Particulars: route subcutaneous. The essentials: (§2)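 Tumor homogenate (70 mg) implanted into the axillary region of female BDF1 mice. Drug dissolved in 0.9% NaCl and diluted with saline just before use, then given ip on days 1, 3, 5, 7 and 9. Tumor length and width were measured by caliper on day 20 after inoculation and converted to estimated weight. Result reported as treated vs control tumor weight, T/C %.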

Assay [3] concerns Mus musculus. The assay is described as follows: Antitumor activity against ip implanted L1210 leukemia in mouse after ip administration of 10 mg/kg for 5 days expressed as increase in mean life span. Type of assay: functional. Particulars: Mus musculus, L1210, ip, 120 h, route intraperitoneal. A digest of the protocol:
(§3)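 Drug was dissolved in 0.9% NaCl, diluted just before use and given ip once daily for 5 consecutive days, starting 24 h after transplant. ILS % = mean survival time of treated vs control mice, observed for 80 days.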

Assay [4] concerns Mus musculus. The assay is described as follows: Antitumor activity against ip implanted L1210 leukemia in mouse after ip administration of 5 mg/kg for 5 days expressed as increase in mean life span. The class given is functional. The conditions noted are these: Mus musculus, L1210, ip, 120 h, route intraperitoneal. A digest of the protocol:
as §3

The subject of assay [5] is Mus musculus. Kind of assay: Antitumor activity against ip implanted L1210 leukemia in mouse after iv administration of 2 mg/kg for 5 days expressed as increase in mean life span. The conditions noted are these: 120 h.
The test system of assay [6] is Mus musculus. Kind of assay: Antitumor activity against ip implanted P388 leukemia in mouse after iv administration of 8 mg/kg for 5 days expressed as increase in mean life span. Particulars: 120 h.
Assay [7] concerns Mus musculus. The assay is described as follows: Inhibition of sc implanted syngeneic colon 38 carcinoma by ip administration at 80 mg/kg on 1, 3, 5, 7, 9 days measured as inhibition ratio. The conditions noted are these: route subcutaneous. Type of assay: functional. A digest of the protocol:
as §2

For assay [8], the system named is Mus musculus. Kind of assay: Number of survivors out of 6 ip implanted L1210 leukemia in mouse after ip administration of 40 mg/kg after 80 days. Type of assay: functional. Particulars: route intraperitoneal. The essentials: (§4)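 Female BDF1 mice implanted ip with ascitic fluid holding 10^5 L1210 cells. Saline-dissolved drug given ip daily on days 1-5, starting 24 h after implant. Six mice per dose group, followed 80 days. Survivors/total counted at day 80; ILS % from mean survival time vs controls.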

Assay [9] has as its system Mus musculus. The assay is described as follows: Inhibition of sc implanted syngeneic colon 38 carcinoma by ip administration at 60 mg/kg on 1, 3, 5, 7, 9 days measured as inhibition ratio. The class given is functional. Particulars: route subcutaneous. The essentials:
as §2

Assay [10] relates to Mus musculus. The assay is described as follows: Antitumor activity against ip implanted L1210 leukemia in mouse after ip administration of 20 mg/kg for 5 days expressed as increase in mean life span. Particulars: 120 h, route intraperitoneal. Type of assay: functional. The essentials: as §3
Assay [11] has as its system Mus musculus. Kind of assay: Antitumor activity against ip implanted P388 leukemia in mouse after ip administration of 1.25 mg/kg for 5 days expressed as increase in mean life span. The conditions noted are these: 120 h, route intraperitoneal. The class given is functional. A digest of the protocol: as §1
The subject of assay [12] is Mus musculus. The assay is described as follows: Antitumor activity against ip implanted L1210 leukemia in mouse after ip administration of 40 mg/kg for 5 days expressed as increase in mean life span. Type of assay: functional. The conditions noted are these: 120 h, route intraperitoneal. The essentials: as §3
For assay [13], the system named is Mus musculus. Kind of assay: Number of survivors out of 6 ip implanted P388 leukemia in mouse after ip administration of 20 mg/kg after 80 days. The conditions noted are these: route intraperitoneal. Type of assay: functional. The essentials: (§5)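 P388 leukemia, 10^6 ascitic cells implanted ip in female BDF1 mice. Drug in saline given ip for 5 consecutive days from 24 h after transplant. Groups of six per dose level. Survivors/total recorded at the 80-day end of observation; ILS % from treated/control mean survival time.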

The test system of assay [14] is Mus musculus. The assay is described as follows: Number of survivors out of 6 ip implanted L1210 leukemia in mouse after ip administration of 20 mg/kg after 80 days. The conditions noted are these: route intraperitoneal. The class given is functional. The essentials: as §4
Assay [15] concerns Mus musculus. The assay is described as follows: Number of survivors out of 6 ip implanted L1210 leukemia in mouse after ip administration of 80 mg/kg after 80 days. The class given is functional. Particulars: route intraperitoneal. A digest of the protocol: as §4
Assay [16] deals with Mus musculus. The assay is described as follows: Effect on ip implanted syngeneic B16 melanoma by ip administration of 30 mg/kg for 9 days measured as increase in mean life span. The conditions noted are these: 216 h.
Assay [17] has as its system Mus musculus. Kind of assay: Effect on ip implanted syngeneic B16 melanoma by ip administration of 20 mg/kg for 9 days measured as increase in mean life span. Particulars: 216 h.
The subject of assay [18] is Mus musculus. Kind of assay: Antitumor activity against ip implanted L1210 leukemia in mouse after iv administration of 4 mg/kg for 5 days expressed as increase in mean life span. The conditions noted are these: 120 h.
The subject of assay [19] is Mus musculus. The assay is described as follows: Number of survivors out of 6 ip implanted P388 leukemia in mouse after ip administration of 10 mg/kg after 80 days. The class given is functional. Particulars: route intraperitoneal. A digest of the protocol:
as §5

Assay [20] relates to Mus musculus. Kind of assay: Antitumor activity against ip implanted P388 leukemia in mouse after ip administration of 40 mg/kg for 5 days expressed as increase in mean life span. The class given is functional. The conditions noted are these: 120 h, route intraperitoneal. A digest of the protocol: as §1
Assay [21] deals with Mus musculus. Kind of assay: Effect on ip implanted syngeneic B16 melanoma by ip administration for 9 days at 10 mg/kg was measured as increase in mean life span. The conditions noted are these: 216 h.
Assay [22] deals with Mus musculus. The assay is described as follows: Antitumor activity against ip implanted P388 leukemia in mouse after ip administration of 5 mg/kg for 5 days expressed as increase in mean life span. Type of assay: functional. Particulars: 120 h, route intraperitoneal. A digest of the protocol:
as §1

Assay [23] deals with Mus musculus. The assay is described as follows: Number of survivors out of 6 ip implanted P388 leukemia in mouse after ip administration of 80 mg/kg after 80 days. Type of assay: functional. Particulars: route intraperitoneal. A digest of the protocol: as §5
The test system of assay [24] is Mus musculus. The assay is described as follows: Number of survivors out of 6 ip implanted L1210 leukemia mouse, tested after 80 days at 30 mg/kg. The class given is functional. The conditions noted are these: route intraperitoneal, 30 mg/kg. A digest of the protocol:
as §4

For assay [25], the system named is Mus musculus. Kind of assay: Antitumor activity against ip implanted P388 leukemia in mouse after ip administration of 10 mg/kg for 5 days expressed as increase in mean life span. The class given is functional. Particulars: 120 h, route intraperitoneal. A digest of the protocol: as §1
Assay [26] relates to Mus musculus. Kind of assay: Antitumor activity against ip implanted P388 leukemia in mouse after iv administration of 4 mg/kg for 5 days expressed as increase in mean life span. The conditions noted are these: 120 h.
Assay [27] deals with Mus musculus. Kind of assay: Effect on ip implanted syngeneic B16 melanoma by ip administration for 9 days at 5 mg/kg was measured as increase in mean life span. The conditions noted are these: 216 h.
Assay [28] deals with Mus musculus. The assay is described as follows: Inhibition of sc implanted syngeneic colon 38 carcinoma by ip administration at 30 mg/kg on 1, 3, 5, 7, 9 days measured as inhibition ratio. Type of assay: functional. The conditions noted are these: route intraperitoneal. A digest of the protocol:
as §2

Assay [29] relates to Mus musculus. Kind of assay: Antitumor activity against ip implanted L1210 leukemia in mouse after ip administration of 30 mg/kg for 5 days expressed as increase in mean life span. Type of assay: functional. Particulars: route intraperitoneal, 30 mg/kg. A digest of the protocol:
as §3

Assay [30] deals with Mus musculus. Kind of assay: Antitumor activity against ip implanted P388 leukemia in mouse after ip administration of 20 mg/kg for 5 days expressed as increase in mean life span. The class given is functional. Particulars: 120 h, route intraperitoneal. A digest of the protocol:
as §1

For assay [31], the system named is Mus musculus. The assay is described as follows: Number of survivors out of 6 ip implanted P388 leukemia in mouse after ip administration of 40 mg/kg after 80 days. The conditions noted are these: route intraperitoneal. The class given is functional. The essentials: as §5
In assay [32] the test system is Mus musculus. The assay is described as follows: Antitumor activity against ip implanted L1210 leukemia in mouse after ip administration of 1.25 mg/kg for 5 days expressed as increase in mean life span. Type of assay: functional. The conditions noted are these: 120 h, route intraperitoneal. The essentials: as §3
Assay [33] concerns Mus musculus. The assay is described as follows: Inhibition of sc implanted syngeneic colon 38 carcinoma by ip administration at 5 mg/kg on 1, 3, 5, 7, 9 days measured as inhibition ratio. The class given is functional. Particulars: route subcutaneous. A digest of the protocol: as §2
The subject of assay [34] is Mus musculus. The assay is described as follows: Effect on ip implanted syngeneic B16 melanoma by ip administration for 9 days at 2.5 mg/kg was measured as increase in mean life span. The conditions noted are these: 216 h.
For assay [35], the system named is Mus musculus. Kind of assay: Antitumor activity against ip implanted syngeneic P388 leukemia in mouse after ip administration of 5 mg/kg for 5 days expressed as increase in mean life span. The conditions noted are these: 120 h, route intraperitoneal. Type of assay: functional. The essentials: as §1

What is called ILS is the gain in survival time of treated over control animals, in per cent. A high value points to much gain in survival. In general, T/C refers to the result in the treated group divided by that in the control group, in per cent. For the compound `Cc1c2cc[n+]([C@H]3O[C@@H](C)[C@@H](O)[C@@H](O)[C@@H]3O)cc2c(C)c2c1[nH]c1ccc(O)cc12.[Br-]` (stereo in doubt; 56), the ILS at 80 mg/kg with Mus musculus [1] was over 513%. In addition, the T/C in the assay on Mus musculus [2] is on record as 19%; with Mus musculus [7], 2%; with Mus musculus [9], 3%; in the assay on Mus musculus [28], 52%. The figures for the ILS at 10 mg/kg in the assay with Mus musculus [3], in the assay with Mus musculus [21] and with Mus musculus [25] were 107%, 62% and over 341%, respectively. Also, the ILS at 5 mg/kg with Mus musculus [4] worked out at 67%; in the assay on Mus musculus [22], 109%; with Mus musculus [27] it was 50%. Besides, in the assay on Mus musculus [5], the ILS at 2 mg/kg came to 9%. The increase in life span (ILS) at 8 mg/kg with Mus musculus [6] is 76%. Also, the Cures in the assay on Mus musculus [8] stood at 4; with Mus musculus [13], 5; with Mus musculus [14], 1; with Mus musculus [15], 6; with Mus musculus [19], 2; in the assay on Mus musculus [23] it was 4. Also, the figures for the Cures in the assay with Mus musculus [24] and in the assay with Mus musculus [31] were 4 and 6, respectively. In addition, the increase in life span (ILS) at 20 mg/kg in the assay with Mus musculus [10] is over 248%; in the assay with Mus musculus [17], 81%; in the assay with Mus musculus [30] it was over 677%. Also, the ILS at 1.25 mg/kg in the assay on Mus musculus [11] came out at 85%; in the assay with Mus musculus [32] it was 56%. The figures for the ILS at 40 mg/kg in the assay on Mus musculus [12] and in the assay on Mus musculus [20] were over 712% and over 789%, respectively. The same compound returned an ILS at 30 mg/kg in the assay with Mus musculus [16] of 58%. For the same compound, the ILS at 4 mg/kg worked out at 38% in the assay on Mus musculus [18] and 63% with Mus musculus [26]. The compound also registered an ILS with Mus musculus [29] of over 693%.

Take `CC(=O)[O-].Cc1c2cc[n+](C)cc2c(C)c2c1[nH]c1ccc(O)cc12` [ELLIPTINIUM ACETATE]: in the assay on Mus musculus [33], the T/C turned out to be 38%. The results for the ILS at 5 mg/kg in the assay with Mus musculus [4] and with Mus musculus [35] were 48% and 90%, respectively. This compound also displayed an ILS at 2.5 mg/kg with Mus musculus [34] of 35%.
